In ChEMBL document CHEMBL4130356, “Design, synthesis and 2D QSAR study of novel pyridine and quinolone hydrazone derivatives as potential antimicrobial and antitubercular agents” (Eur J Med Chem, 2017):
Values after ≈ are worked out from the molar mass of the structure shown. Active and inactive are the calls of the source. The calls are words filed in the database; no cut-off is given here.

Tests used:
Aspergillus fumigatus [1] = assay: Antimicrobial activity against Aspergillus fumigatus RCMB 02568 assessed as diameter of zone inhibition at 100 ug/ml after 48 hrs by agar well diffusion assay; type: functional; settings: for zone of inhibition at 100 µg/mL: RCMB 02568, 48 h, read-out: DIZ
In short: (§1)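 Agar well diffusion on malt agar plates seeded with the fungus, using 1 cm wells. Plates were held at 4°C for 1 h for diffusion, then incubated at 28°C. Inhibition zone diameters were measured at 48 h. Amphotericin B was the positive control. Run in triplicate, with the mean zone reported.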

Candida albicans [2] = assay: Antimicrobial activity against Candida albicans RCMB 05036 assessed as diameter of zone inhibition at 100 ug/ml after 48 hrs by agar well diffusion assay; type: functional; settings: for zone of inhibition at 100 µg/mL: RCMB 05036, 48 h, read-out: DIZ; in short: as §1
Streptococcus pneumoniae = assay: Antimicrobial activity against Streptococcus pneumoniae RCMB 010010 assessed as diameter of zone inhibition at 100 ug/ml after 24 hrs by agar well diffusion assay; type: functional; settings: for zone of inhibition at 100 µg/mL: RCMB 010010, 24 h, read-out: DIZ
In short: (§2)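 Agar well diffusion on nutrient agar plates seeded with the bacterium, using 1 cm wells. Plates were held at 4°C for 1 h for diffusion, then incubated at 37°C. Inhibition zone diameters were measured at 24 h. Ciprofloxacin was the positive control. Run in triplicate, with the mean zone reported.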

Staphylococcus aureus = assay: Antimicrobial activity against Staphylococcus aureus RCMB 010028 assessed as diameter of zone inhibition at 100 ug/ml after 24 hrs by agar well diffusion assay; type: functional; settings: for zone of inhibition at 100 µg/mL: RCMB 010028, 24 h, read-out: DIZ; in short: as §2
Escherichia coli = assay: Antimicrobial activity against Escherichia coli RCMB 010052 assessed as diameter of zone inhibition at 100 ug/ml after 24 hrs by agar well diffusion assay; type: functional; in short: as §2
[3] = tested on: Mycobacterium tuberculosis; assay: Antimycobacterial activity against Mycobacterium tuberculosis RCMB 010126 clinical isolate after 7 days by MABA; type: functional
In short: (§3)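 Inoculum from fresh LJ culture resuspended in 7H9-S broth with casitone, glycerol and OADC, adjusted to McFarland No. 1 and diluted 1:20. Serial two-fold compound dilutions in 7H9-S; isoniazid reference. Incubated 7 days at 37°C in air, then Alamar blue added and incubated overnight. Percent inhibition = 1 − (test well/growth-control mean) × 100; MIC = lowest concentration preventing blue-to-pink change.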

[4] = tested on: Mycobacterium tuberculosis; assay: Antimycobacterial activity against Mycobacterium tuberculosis RCMB 010126 clinical isolate assessed as inhibition zone after 7 days by MABA; type: functional; in short: as §3
Pseudomonas aeruginosa = settings: RCMB 010043, 100 ug/ml
Aspergillus fumigatus [5] = assay: Antimicrobial activity against Aspergillus fumigatus RCMB 02568 after 48 hrs by serial dilution method; type: functional; settings: RCMB 02568, 48 h
In short: (§4)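 Serial twofold dilution in microtiter plates starting from a 100 mmol stock in DMSO; final concentrations 125 down to 0.12 […]. Incubated at 28°C and read on a microplate reader after 48 h. Amphotericin B was the reference. Run in triplicate, with the average taken. MIC was the lowest concentration inhibiting growth.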

Candida albicans [6] = assay: Antimicrobial activity against Candida albicans RCMB 05036 after 48 hrs by serial dilution method; type: functional; settings: RCMB 05036, 48 h; in short: as §4
[7] = Mycobacterium tuberculosis, RCMB 010126, 168 h

| SMILES | diameter of the inhibition zone (DIZ) (Aspergillus fumigatus [1]) | diameter of the inhibition zone (DIZ) (Candida albicans [2]) | diameter of the inhibition zone (DIZ) (Streptococcus pneumoniae) | diameter of the inhibition zone (DIZ) (Staphylococcus aureus) | diameter of the inhibition zone (DIZ) (Escherichia coli) | MIC [3, 7] [µg/mL] | inhibition zone (IZ) [4] | DIZ (Pseudomonas aeruginosa) | zone of inhibition at 100 µg/mL (Streptococcus pneumoniae) [mm] | zone of inhibition at 100 µg/mL (Staphylococcus aureus) [mm] | zone of inhibition at 100 µg/mL (Aspergillus fumigatus [1]) [mm] | zone of inhibition at 100 µg/mL (Candida albicans [2]) [mm] | zone of inhibition at 100 µg/mL (Escherichia coli; RCMB 010052, 24 h, read-out: DIZ) [mm] | MIC [3] | MIC (Aspergillus fumigatus [5]) [µg/mL] | MIC (Candida albicans [6]) [µg/mL] |
| --- | --- | --- | --- | --- | --- | --- | --- | --- | --- | --- | --- | --- | --- | --- | --- | --- |
| Cc1nc(-c2ccc(Cl)cc2)ccc1C(=O)N/N=C/c1ccc(F)cc1 | inactive | inactive | inactive | inactive | inactive | 6.24 (≈ 17 µM) | 40.31 mm | inactive | – | – | – | – | – | – | – | – |
| Cc1nc(-c2cccc(Cl)c2)ccc1C(=O)N/N=C/c1ccc(Cl)cc1Cl | inactive | inactive | – | – | inactive | 6.24 (≈ 14.9 µM) | 41.98 mm | inactive | 19.3 | 11.4 | – | – | – | – | – | – |
| Cc1nc(-c2cccc(Cl)c2)ccc1C(=O)N/N=C/c1ccc(F)cc1 | inactive | inactive | inactive | inactive | inactive | 3.12 (≈ 8.48 µM) | 52.34 mm | inactive | – | – | – | – | – | – | – | – |
| O=C(N/N=C/c1ccc(F)cc1)c1c[nH]c2cc(Cl)ccc2c1=O | – | – | – | – | – | 12.5 (≈ 36.3 µM) | 36.42 mm | inactive | 16.9 | 16.2 | 16.8 | 14.4 | 12.5 | – | – | – |
| Cc1ccc(/C=N/NC(=O)c2ccc(-c3ccc(Cl)cc3)nc2C)cc1 | inactive | inactive | inactive | inactive | inactive | 49.9 (≈ 137 µM) | 26.35 mm | inactive | – | – | – | – | – | – | – | – |
| COc1cc(/C=N/NC(=O)c2c[nH]c3cc(Cl)ccc3c2=O)cc(OC)c1OC | inactive | inactive | inactive | inactive | inactive | 6.24 (≈ 15 µM) | 42.65 mm | inactive | – | – | – | – | – | – | – | – |
| Cc1nc(-c2ccc(Cl)cc2)ccc1C(=O)N/N=C/c1ccc(Cl)cc1 | inactive | inactive | inactive | inactive | inactive | 12.5 (≈ 32.5 µM) | 36.24 mm | inactive | – | – | – | – | – | – | – | – |
| NNC(=O)c1ccncc1 [ISONIAZID] | – | – | – | – | – | 0.75 (≈ 5.47 µM) | inactive | – | – | – | – | – | – | – | – | – |
| Cc1ccc(/C=N/NC(=O)c2c[nH]c3ccc(Cl)cc3c2=O)cc1 | – | – | – | inactive | inactive | – | inactive | inactive | 20.4 | – | 10.3 | 12.1 | – | inactive | – | – |
| C[C@@H]1[C@H](O)[C@@H](C)/C=C/C=C/C=C/C=C/C=C/C=C/C=C/[C@H](O[C@@H]2O[C@H](C)[C@@H](O)[C@H](N)[C@@H]2O)C[C@@H]2O[C@](O)(C[C@@H](O)C[C@@H](O)[C@H](O)CC[C@@H](O)C[C@@H](O)CC(=O)O[C@H]1C)C[C@H](O)[C@H]2C(=O)O [AMPHOTERICIN B] | – | – | – | – | – | – | – | – | – | – | 23.7 | 25.4 | – | – | 1.95 (≈ 2.11 µM) | 0.98 (≈ 1.06 µM) |
